{"data": "Assay results collected from several papers", "CSF1R": "Macrophage colony-stimulating factor 1 receptor (CSF1R, Homo sapiens, UniProt P07333)", "CSF1R autoinhibited": "Macrophage colony-stimulating factor 1 receptor, autoinhibited (CSF1R, Homo sapiens, UniProt P07333)", "CSF1R Y969C": "Macrophage colony-stimulating factor 1 receptor (CSF1R, Homo sapiens, UniProt P07333, Y969C)", "note": "Compare with care: the assays were run in different laboratories."}
{"Compound": "CC/C(=N\\NC(=O)NCc1cccc(O)c1)c1ccc(O)c(C)c1O", "target": "CSF1R", "effect on": "enzyme activity", "action": "inhibitor", "tested at": "0.1 µM", "measurement": "inhibition", "result": "-4.4%"}
{"Compound": "CCCOc1ccc([C@H]2[C@H](C(=O)O)[C@@H](c3ccc4c(c3)OCO4)CN2CC(=O)Nc2c(CC)cccc2CC)cc1", "target": "CSF1R autoinhibited", "effect on": "cell-free assay", "method": "competition with immobilised ligand", "tested at": "1 µM", "measurement": "remaining binding", "result": "61%"}
{"Compound": "O=C1Nc2ccc(Cl)cc2C1=Cc1cc(Cl)c(O)c(Cl)c1", "target": "CSF1R", "effect on": "cell-free assay", "tested at": "0.5 µM", "measurement": "remaining signal", "result": "77.9%"}
{"Compound": "CNC(=O)c1cc2c(Oc3ccc(NC(=O)C4(C(=O)Nc5ccc(F)cc5)CC4)cc3)ccnc2cc1OC", "target": "CSF1R Y969C", "effect on": "enzyme activity", "action": "inhibitor", "method": "radiometric", "tested at": "1 µM", "measurement": "inhibition", "result": "77%"}
{"Compound": "CCCOc1ccc(OC)c(F)c1C(=O)c1ccc(C(=O)N[C@@H]2CNC[C@H]2NC(=O)c2ccc3[nH]ncc3c2)cc1", "target": "CSF1R", "effect on": "enzyme activity", "action": "inhibitor", "tested at": "10 µM", "measurement": "remaining activity", "result": "27%"}
{"Compound": "CN(C)c1nccc(-c2cnn3ncccc23)n1", "target": "CSF1R autoinhibited", "effect on": "binding", "tested at": "1 µM", "measurement": "remaining binding", "result": "100%"}
{"Compound": "COc1cc(-c2cn(C3CCc4c(F)cccc4N(CC(F)(F)F)C3=O)nn2)ccc1-n1cnc(C)c1 (stereo not drawn)", "target": "CSF1R autoinhibited", "effect on": "cell-free assay", "method": "competition with immobilised ligand", "tested at": "1 µM", "measurement": "remaining binding", "result": "100%"}
{"Compound": "Cc1cnc(NC2CCOCC2)nc1-n1cnc(C(=O)NC(CN)c2cc(F)cc(Cl)c2)c1 (stereo not drawn)", "target": "CSF1R", "effect on": "enzyme activity", "action": "inhibitor", "method": "radiometric", "tested at": "1 µM", "measurement": "remaining activity", "result": "103%"}
{"Compound": "O=C(CSc1nc2nccnc2c(=O)n1CCc1ccccc1)Nc1nccs1", "target": "CSF1R", "effect on": "enzyme activity", "action": "inhibitor", "tested at": "10 µM", "measurement": "inhibition", "result": "13%"}
{"Compound": "CCCS(=O)(=O)Nc1ccc(F)c(C(=O)c2c[nH]c3ncc(-c4ccc(Cl)cc4)cc23)c1F", "target": "CSF1R", "effect on": "enzyme activity", "action": "inhibitor", "tested at": "1 µM", "measurement": "inhibition", "result": "< 20%"}
{"Compound": "O=C(Nc1cnn(-c2csc(C(=O)NC3COC3)c2)c1)Nc1c(F)cccc1Cl", "target": "CSF1R", "effect on": "enzyme activity", "action": "inhibitor", "tested at": "5 µM", "measurement": "remaining activity", "result": "98.9%"}
{"Compound": "CC(C)(C)c1nc(-c2cccc(NS(=O)(=O)c3c(F)cccc3F)c2F)c(-c2ccnc(N)n2)s1", "target": "CSF1R", "effect on": "enzyme activity", "action": "inhibitor", "method": "radiometric", "tested at": "1 µM", "measurement": "remaining activity", "result": "109%"}
{"Compound": "CN(C(=O)c1ccccc1)c1cc(N(C)c2ccc3c(c2)CCc2ccc(C(=O)NCCN4CCOCC4)cc2C3=O)ccc1F", "target": "CSF1R", "effect on": "cell-free assay", "method": "competition with immobilised ligand", "tested at": "1 µM", "measurement": "remaining binding", "result": "98%"}
{"Compound": "Cc1ccc(NC(=O)c2ccc(CN3CCN(C)CC3)cc2)cc1Nc1nccc(-c2cncc(-c3oncc3C)c2)n1", "target": "CSF1R", "effect on": "enzyme activity", "action": "inhibitor", "tested at": "0.5 µM", "measurement": "remaining activity", "result": "≤ 50%"}
{"Compound": "FC(F)(F)c1ccc2c(c1)nc(-c1cccnc1)n2C1CC1", "target": "CSF1R autoinhibited", "effect on": "cell-free assay", "method": "competition with immobilised ligand", "tested at": "1 µM", "measurement": "remaining binding", "result": "89%"}
{"Compound": "C[C@@H]1CCN(c2nccc(-c3cnn4ncccc34)n2)C1", "target": "CSF1R", "effect on": "binding", "tested at": "1 µM", "measurement": "remaining binding", "result": "100%"}
{"Compound": "Cc1cc(NC(=O)c2cccc3cc(-c4cccc5[nH]nc(N)c45)ccc23)ccc1F", "target": "CSF1R Y969C", "effect on": "enzyme activity", "action": "inhibitor", "tested at": "0.1 µM", "measurement": "activity vs control", "result": "30%"}
{"Compound": "CN(c1nccc(-c2cnn3ncccc23)n1)C1CC1", "target": "CSF1R", "effect on": "binding", "tested at": "1 µM", "measurement": "remaining binding", "result": "88%"}
{"Compound": "Oc1ccc(-c2nc(-c3ccncc3)c(-c3ccc(F)cc3)[nH]2)cc1", "target": "CSF1R", "effect on": "cell-free assay", "tested at": "0.5 µM", "measurement": "remaining signal", "result": "96.9%"}
{"Compound": "Nc1ncnc2occ(-c3ccc(NC(=O)Nc4cc(C(F)(F)F)ccc4F)cc3)c12", "target": "CSF1R", "effect on": "cell-free assay", "tested at": "20 µM", "measurement": "remaining signal", "result": "0%"}
{"Compound": "N[C@@H]1CCN(c2nccc(-c3cnn4ncccc34)n2)C1", "target": "CSF1R", "effect on": "binding", "tested at": "1 µM", "measurement": "remaining binding", "result": "100%"}
{"Compound": "Nc1cnc(N2CCc3cc(S(=O)(=O)Nc4c(F)cc(Cl)cc4F)cc(N4CCCC4=O)c32)nc1", "target": "CSF1R autoinhibited", "effect on": "cell-free assay", "method": "competition with immobilised ligand", "tested at": "1 µM", "measurement": "remaining binding", "result": "100%"}
{"Compound": "CN(C)C1CCN(CC#Cc2nn(C3CCCC3)c3nc(NCc4ccccc4)ncc23)C1 (stereo not drawn)", "target": "CSF1R", "effect on": "enzyme activity", "action": "inhibitor", "method": "FRET", "tested at": "10 µM", "measurement": "inhibition", "result": "107%"}
{"Compound": "N#CCCc1ccc2c(c1)-c1[nH]c3ccc([N+](=O)[O-])cc3c1CC(=O)N2", "target": "CSF1R", "effect on": "cell-free assay", "tested at": "0.5 µM", "measurement": "remaining signal", "result": "43.4%"}
{"Compound": "COc1ccnn2ncc(-c3ccnc(N(C)C)n3)c12", "target": "CSF1R autoinhibited", "effect on": "binding", "tested at": "1 µM", "measurement": "remaining binding", "result": "91%"}
{"Compound": "O=C1NC(=O)c2cc(Nc3ccc(F)cc3)c(Nc3ccc(F)cc3)cc21", "target": "CSF1R", "effect on": "cell-free assay", "tested at": "0.5 µM", "measurement": "remaining signal", "result": "104%"}
{"Compound": "Cc1ccc(NC(=O)c2ccc(C)c(C(F)(F)F)c2)cc1C#Cc1nn(C2CCC(O)CC2)c2ncnc(N)c12 (stereo not drawn)", "target": "CSF1R Y969C", "effect on": "cell-free assay", "tested at": "10 µM", "measurement": "remaining signal", "result": "13%"}
{"Compound": "CCOC(=O)c1cc2cc(-c3cc(C(=O)NCc4ccc(C(=O)O)cc4)nn3C)ccc2[nH]1", "target": "CSF1R autoinhibited", "effect on": "cell-free assay", "method": "competition with immobilised ligand", "tested at": "0.1 µM", "measurement": "remaining binding", "result": "94%"}
{"Compound": "CCN(CC)CCNC(=O)c1c(C)[nH]c(/C=C2\\C(=O)Nc3ccc(F)cc32)c1C", "target": "CSF1R", "effect on": "cell-free assay", "tested at": "0.3 µM", "measurement": "inhibition", "result": "98%"}
{"Compound": "CC(=O)C1=C(C)N(c2cccc(C(F)(F)F)c2)C(=O)N[C@@H]1c1ccc(C#N)nc1", "target": "CSF1R", "effect on": "cell-free assay", "method": "competition with immobilised ligand", "tested at": "1 µM", "measurement": "remaining binding", "result": "99.4%"}
{"Compound": "COc1cc2ncnc(Nc3ccc(Oc4ccccc4)cc3C)c2cc1OC", "target": "CSF1R", "effect on": "enzyme activity", "action": "inhibitor", "tested at": "1 µM", "measurement": "inhibition", "result": "24%"}
{"Compound": "C[C@@H]1CN(c2cc(-c3nn(C)c4ccc(OC5(C)CC5)cc34)ncn2)C[C@H](C)O1", "target": "CSF1R autoinhibited", "effect on": "cell-free assay", "method": "competition with immobilised ligand", "tested at": "1 µM", "measurement": "remaining binding", "result": "55%"}
{"Compound": "CC(C)(O)[C@H]1CC[C@H](Nc2ccc3ncc(-c4cccc(C(F)(F)F)c4)n3n2)CC1", "target": "CSF1R", "effect on": "enzyme activity", "action": "inhibitor", "tested at": "1 µM", "measurement": "remaining activity", "result": "89.7%"}
